Data: ChEMBL document CHEMBL1148329, “Synthesis and structure-activity studies on N-[5-(1H-imidazol-4-yl)-5,6,7,8-tetrahydro-1-naphthalenyl]methanesulfonamide, an imidazole-containing alpha(1A)-adrenoceptor agonist” (J Med Chem, 2004)

Key:
[1] = molecular target: T1, Alpha-1A adrenergic receptor (Oryctolagus cuniculus) (UniProt O02824); assay: Efficacy relative to phenylephrine (PE) to constrict tissue containing the alpha-1A adrenergic receptor in rabbit urethra; format: functional, tissue-based
T1 sequence (whole entry): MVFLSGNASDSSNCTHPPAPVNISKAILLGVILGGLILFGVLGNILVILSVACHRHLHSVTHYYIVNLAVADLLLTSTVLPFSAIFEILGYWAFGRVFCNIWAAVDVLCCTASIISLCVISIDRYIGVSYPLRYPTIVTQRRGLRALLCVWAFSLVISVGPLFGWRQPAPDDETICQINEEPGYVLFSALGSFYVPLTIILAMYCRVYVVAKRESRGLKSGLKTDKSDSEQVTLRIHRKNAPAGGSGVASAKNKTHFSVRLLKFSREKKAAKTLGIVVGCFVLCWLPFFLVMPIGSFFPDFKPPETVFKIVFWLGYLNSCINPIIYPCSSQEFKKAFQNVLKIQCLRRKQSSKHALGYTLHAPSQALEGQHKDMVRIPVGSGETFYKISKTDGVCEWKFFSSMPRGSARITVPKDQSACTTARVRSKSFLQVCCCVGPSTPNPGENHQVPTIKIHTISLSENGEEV
In short: (§1)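 α1-agonist dose–response curves in isolated tissue: rabbit urethra (α1A), rat spleen (α1B), rat aorta (α1D). Agonist potency and efficacy read from the concentration–response curves.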

[2] = molecular target: T2, Alpha-1B adrenergic receptor (Rattus norvegicus) (UniProt P15823); assay: Efficacy relative to phenylephrine (PE) constriction of rat spleen containing alpha-1B adrenergic receptor; format: functional, tissue-based; in short: as §1
T2 sequence (whole entry): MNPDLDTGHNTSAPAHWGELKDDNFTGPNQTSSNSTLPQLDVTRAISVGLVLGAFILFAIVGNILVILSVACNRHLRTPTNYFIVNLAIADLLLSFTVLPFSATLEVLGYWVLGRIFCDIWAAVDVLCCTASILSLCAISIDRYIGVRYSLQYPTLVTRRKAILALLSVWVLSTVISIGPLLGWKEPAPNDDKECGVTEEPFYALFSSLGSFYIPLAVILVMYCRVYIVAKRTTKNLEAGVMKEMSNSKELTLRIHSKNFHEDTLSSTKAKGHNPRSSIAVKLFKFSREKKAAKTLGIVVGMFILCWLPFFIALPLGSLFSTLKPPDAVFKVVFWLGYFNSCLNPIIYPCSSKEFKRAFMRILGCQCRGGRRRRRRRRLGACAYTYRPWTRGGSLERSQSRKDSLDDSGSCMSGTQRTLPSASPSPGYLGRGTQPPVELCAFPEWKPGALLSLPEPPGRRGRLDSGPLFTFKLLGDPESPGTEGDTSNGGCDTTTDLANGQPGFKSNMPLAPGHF

Canis familiaris [3] = assay: Uroselectivity was determined by measuring effective dose required for 20 mmHg increase of mean arterial pressure (MAP) in vivo in dog; format: functional, Canis lupus familiaris, Artery
In short: (§2)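 Dog model recording intraurethral pressure (IUP) and mean arterial pressure (MAP) simultaneously. Increasing iv doses given, maximal effect of each dose taken. Doses giving a 5 mmHg rise in IUP (ED Δ5) or 20 mmHg rise in MAP (ED Δ20) were calculated, in nmol/kg ± SEM, n ≥ 4 (2 or 3 where footnoted).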

[4] = molecular target: T3, Alpha-2A adrenergic receptor (Rattus norvegicus) (UniProt P22909); assay: Efficacy relative to clonidine to constrict tissue containing the alpha-2A adrenergic receptor in rat prostatic vas deferens
T3 sequence (whole entry): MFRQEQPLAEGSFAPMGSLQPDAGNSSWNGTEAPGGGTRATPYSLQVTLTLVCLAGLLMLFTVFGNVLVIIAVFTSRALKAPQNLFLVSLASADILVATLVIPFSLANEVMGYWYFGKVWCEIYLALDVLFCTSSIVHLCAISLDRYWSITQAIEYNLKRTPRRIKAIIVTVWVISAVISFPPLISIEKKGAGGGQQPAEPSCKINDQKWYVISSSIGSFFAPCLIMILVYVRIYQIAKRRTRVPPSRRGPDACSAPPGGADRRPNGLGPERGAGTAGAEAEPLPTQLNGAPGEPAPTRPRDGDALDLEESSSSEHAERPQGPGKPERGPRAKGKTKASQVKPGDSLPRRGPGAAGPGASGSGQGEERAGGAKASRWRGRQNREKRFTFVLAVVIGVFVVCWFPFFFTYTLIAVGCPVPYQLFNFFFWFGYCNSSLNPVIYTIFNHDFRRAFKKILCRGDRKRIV

[5] = molecular target: T4, Alpha-2B adrenergic receptor (Rattus norvegicus, UniProt P19328); assay: In vitro binding affinity towards alpha-2B adrenergic receptor of rat neonatal lung in radioligand binding assay
T4 sequence (P19328 whole entry): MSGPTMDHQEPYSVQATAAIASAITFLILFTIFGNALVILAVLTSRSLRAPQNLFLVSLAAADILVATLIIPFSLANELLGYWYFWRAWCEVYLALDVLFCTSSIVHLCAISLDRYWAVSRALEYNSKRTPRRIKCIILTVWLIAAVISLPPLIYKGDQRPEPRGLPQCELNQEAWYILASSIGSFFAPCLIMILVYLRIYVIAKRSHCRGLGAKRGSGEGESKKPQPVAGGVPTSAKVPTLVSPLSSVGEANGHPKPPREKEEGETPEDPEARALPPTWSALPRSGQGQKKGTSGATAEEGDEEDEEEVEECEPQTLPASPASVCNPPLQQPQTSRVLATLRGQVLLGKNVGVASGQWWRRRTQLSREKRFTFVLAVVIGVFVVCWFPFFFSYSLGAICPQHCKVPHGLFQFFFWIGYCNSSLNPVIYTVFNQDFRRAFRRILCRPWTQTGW

Canis familiaris [6] = assay: Uroselectivity was determined by measuring effective dose required for 5 mmHg increase of intraurethral pressure (IUP) in vivo in dog; format: functional, Canis lupus familiaris; in short: as §2
[7] = molecular target: T5, Alpha-1B adrenergic receptor (Mesocricetus auratus, UniProt P18841); assay: In vitro binding affinity towards alpha-1B adrenergic receptor of hamster clone in radioligand binding assay; format: single protein
T5 sequence (P18841 whole entry): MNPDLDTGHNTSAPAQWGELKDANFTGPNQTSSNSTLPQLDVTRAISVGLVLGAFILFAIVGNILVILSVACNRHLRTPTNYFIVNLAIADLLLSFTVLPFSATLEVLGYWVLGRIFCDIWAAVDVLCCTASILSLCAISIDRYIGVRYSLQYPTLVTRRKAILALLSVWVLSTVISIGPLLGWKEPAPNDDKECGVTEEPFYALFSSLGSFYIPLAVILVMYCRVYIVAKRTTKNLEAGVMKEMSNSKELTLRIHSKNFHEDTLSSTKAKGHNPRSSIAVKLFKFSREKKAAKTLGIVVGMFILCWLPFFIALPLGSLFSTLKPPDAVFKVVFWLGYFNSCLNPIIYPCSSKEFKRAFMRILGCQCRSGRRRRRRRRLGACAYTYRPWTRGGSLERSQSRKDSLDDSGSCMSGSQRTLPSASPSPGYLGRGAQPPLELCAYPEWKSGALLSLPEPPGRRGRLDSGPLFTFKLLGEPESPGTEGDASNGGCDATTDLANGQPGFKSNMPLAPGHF
In short: (§3)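 Radioligand binding at α1 subtypes: α1A from rat submaxillary gland, α1B hamster clone, α1D rat clone. Run essentially per an earlier method.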

Canis familiaris [8] = species: Canis familiaris; assay: Ratio of MAP ED delta20 to that of IUP ED delta5
[9] = molecular target: Alpha adrenergic receptor 1A and 1B (Rattus norvegicus) (UniProt P15823+P43140); assay: Selectivity is ratio of pKi (binding affinity) of alpha-1B receptor to that of alpha-1A receptor.; format: protein assay
[10] = molecular target: T1, Alpha-1A adrenergic receptor (Oryctolagus cuniculus); assay: Functional agonism of the compounds to constrict tissue containing the alpha-1A adrenergic receptor in rabbit urethra; format: tissue-based; in short: as §1
[11] = molecular target: T6, Alpha-1D adrenergic receptor (Rattus norvegicus, UniProt P23944); assay: In vitro binding affinity towards alpha-1D adrenergic receptor of rat clone in radioligand binding assay; in short: as §3
T6 sequence (P23944 whole entry): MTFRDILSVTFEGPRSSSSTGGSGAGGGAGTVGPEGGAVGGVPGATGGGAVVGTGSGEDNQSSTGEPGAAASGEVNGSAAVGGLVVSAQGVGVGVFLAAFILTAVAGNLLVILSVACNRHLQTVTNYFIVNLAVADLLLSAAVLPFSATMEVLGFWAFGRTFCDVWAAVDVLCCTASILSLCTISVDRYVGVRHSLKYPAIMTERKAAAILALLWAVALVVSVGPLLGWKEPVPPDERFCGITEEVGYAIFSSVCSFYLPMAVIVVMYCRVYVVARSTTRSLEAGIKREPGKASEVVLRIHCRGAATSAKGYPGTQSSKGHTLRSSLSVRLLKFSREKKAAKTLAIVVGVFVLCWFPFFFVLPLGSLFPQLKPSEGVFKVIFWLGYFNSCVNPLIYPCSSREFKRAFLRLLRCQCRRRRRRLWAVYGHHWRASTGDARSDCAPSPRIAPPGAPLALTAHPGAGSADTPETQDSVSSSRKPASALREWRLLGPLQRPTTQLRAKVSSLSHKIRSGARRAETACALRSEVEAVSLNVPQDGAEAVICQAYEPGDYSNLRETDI

[12] = molecular target: T7, Alpha-1A adrenergic receptor (Rattus norvegicus, UniProt P43140); assay: In vitro binding affinity towards alpha-1A adrenergic receptor of rat submaxillary gland in radioligand binding assay; in short: as §3
T7 sequence (P43140 whole entry): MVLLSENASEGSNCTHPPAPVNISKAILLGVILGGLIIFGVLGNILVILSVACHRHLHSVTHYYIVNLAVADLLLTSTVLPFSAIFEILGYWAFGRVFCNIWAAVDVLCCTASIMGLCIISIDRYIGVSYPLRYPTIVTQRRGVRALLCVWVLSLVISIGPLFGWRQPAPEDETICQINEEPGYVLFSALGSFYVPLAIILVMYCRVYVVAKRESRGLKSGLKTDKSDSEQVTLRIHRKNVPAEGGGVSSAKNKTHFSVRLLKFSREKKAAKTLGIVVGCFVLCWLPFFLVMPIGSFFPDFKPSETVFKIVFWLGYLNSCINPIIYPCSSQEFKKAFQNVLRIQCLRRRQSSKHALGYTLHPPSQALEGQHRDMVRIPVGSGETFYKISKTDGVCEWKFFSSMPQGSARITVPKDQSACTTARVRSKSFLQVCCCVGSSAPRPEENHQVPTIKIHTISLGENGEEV

[13] = molecular target: Alpha adrenergic receptor 1A and 1D (Rattus norvegicus) (UniProt P23944+P43140); assay: Selectivity is ratio of pKi (binding affinity) of Alpha-1D to that of alpha1A; format: protein assay
[14] = molecular target: T8, Alpha-2A adrenergic receptor (Homo sapiens, UniProt P08913); assay: In vitro binding affinity towards alpha-2A adrenergic receptor of human clone in radioligand binding assay
T8 sequence (P08913 whole entry): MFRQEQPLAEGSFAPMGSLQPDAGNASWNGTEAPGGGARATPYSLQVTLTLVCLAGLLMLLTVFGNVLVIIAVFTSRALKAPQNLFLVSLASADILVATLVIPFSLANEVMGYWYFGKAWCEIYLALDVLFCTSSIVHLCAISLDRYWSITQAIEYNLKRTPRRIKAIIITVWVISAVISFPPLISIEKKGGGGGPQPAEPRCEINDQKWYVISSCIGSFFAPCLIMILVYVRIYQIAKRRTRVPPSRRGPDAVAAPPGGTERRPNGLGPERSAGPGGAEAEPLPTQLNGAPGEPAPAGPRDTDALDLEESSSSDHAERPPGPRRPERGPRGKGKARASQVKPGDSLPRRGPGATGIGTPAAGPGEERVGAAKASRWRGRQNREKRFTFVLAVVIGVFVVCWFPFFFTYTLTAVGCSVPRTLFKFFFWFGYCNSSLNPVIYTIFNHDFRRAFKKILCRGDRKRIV

[15] = molecular target: T2, Alpha-1B adrenergic receptor (Rattus norvegicus); assay: Functional agonism of the compounds to constrict tissue containing the alpha-1B adrenergic receptor in rat spleen; format: tissue-based
In short: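 Agonist dose–response curves were run on isolated tissue: rabbit urethra for α1A, rat spleen for α1B, and rat aorta for α1D.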

Compound | Efficacy [1] [%] | Efficacy [2] [%] | ED delta20 (Canis familiaris [3]) [nM/kg] | Efficacy [4] [%] | Ki [5] [nM] | ED delta5 (Canis familiaris [6]) [nM/kg] | Ki [7] [nM] | Ratio (Canis familiaris [8]) | Selectivity [9] | pD2 [10] | Ki [11] [nM] | Ki [12] [nM] | Selectivity [13] | Ki [14] [nM] | pD2 [15]
CS(=O)(=O)Nc1cccc2c1OCCC2c1c[nH]cn1 (stereo not given) | 88 | 17 | 163.9 | – | – | – | – | – | – | – | – | – | – | – | –
CC(=O)Nc1cccc2c1CCCC2c1c[nH]cn1 (stereo not given) | 70 | 35 | 220 | 100 | 3020 | – | – | – | – | – | – | – | – | – | –
CCS(=O)(=O)Nc1cccc2c1CCC2c1c[nH]cn1 (stereo not given) | 87 | – | 5.6 | 26 | 186 | 4.4 | – | – | – | – | – | – | – | – | –
CS(=O)(=O)Nc1cccc2c1CCCC2C1=NCCN1 (stereo not given) | 87 | – | 9.2 | – | – | 11.9 | 7410 | 1.1 | 20 | 6.19 | 4270 | 457 | 9 | – | –
CCS(=O)(=O)Nc1cc(Cl)cc2c1CCCC2c1c[nH]cn1 (stereo not given) | – | – | 47.7 | – | – | 19.1 | > 10000 | 2.5 | > 217 | – | – | 45.7 | 8 | – | –
CCS(=O)(=O)Nc1cccc(Cc2c[nH]cn2)c1 | 80 | – | 80 | 34 | 977 | 12 | 891 | – | – | – | 275 | – | – | 170 | –
CS(=O)(=O)Nc1cccc2c1CCCC2c1c[nH]cn1 (stereo not given) | 83 | – | 102.3 | 62 | 676 | – | – | – | – | – | – | – | – | 105 | –
COc1ccc(NS(C)(=O)=O)c2c1C(c1c[nH]cn1)CCC2 (stereo not given) | 57 | 26 | 1850 | – | – | – | > 10000 | 2.6 | > 6 | 4.81 | > 10000 | – | > 6 | – | 4.74
CS(=O)(=O)Nc1c(O)ccc2c1CCCC2c1c[nH]cn1 (stereo not given) | 104 | 94 | 0.16 | – | 47.9 | 0.18 | – | 1 | – | – | – | – | – | 44.7 | –
